Experimental data published in ChEMBL document CHEMBL1926569, “Novel (E)-1-(4-methyl-2-(alkylamino)thiazol-5-yl)-3-arylprop-2-en-1-ones as potent antimicrobial agents” (2011).
Converted amounts (≈) assume the structure as drawn.

Legend:
Aspergillus ochraceus [1] = test: Antifungal activity against Aspergillus ochraceus ATCC 12066 after 72 hrs by serial dilution technique; format: functional; conditions: ATCC 12066, 72 h
Procedure, shortened: (§1)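 Modified microdilution in 96-well plates. Fungi were kept on malt agar at 4 °C. Spores were washed off in sterile 0.85% saline with 0.1% Tween 80. Compounds were dissolved at 1 mg/ml in 5% DMSO with 0.1% Tween 80 and added to malt broth with inoculum. Plates were shaken at 160 rpm for 72 h at 28 °C. Duplicate, repeated three times.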

Enterococcus faecalis [2] = test: Antibacterial activity against Enterococcus faecalis isolated from human incubated for 24 hrs followed by serial sub-cultivation for 24 hrs by microdilution; format: functional
Procedure, shortened: (§2)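 MBC: after the 24 h LB broth microdilution (1.0 × 10⁴ CFU per well, 160 rpm), wells were serially sub-cultured into fresh broth plates and incubated a further 24 h. MBC is the lowest concentration with no visible growth, taken as 99.5% killing of the original inoculum. Duplicate, repeated three times.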

Talaromyces funiculosus [3] = test: Antifungal activity against Penicillium funiculosum ATCC 36839 incubated for 72 hrs followed by serial sub-cultivation for 72 hrs by serial dilution technique; format: functional; conditions: ATCC 36839, 72 h
Procedure, shortened: (§3)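 MFC: material from 72 h malt broth microdilution wells was serially sub-cultured into fresh broth plates and incubated a further 72 h at 28 °C. Fungicidal concentration is taken from growth after sub-culture. Duplicate, repeated three times.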

Candida albicans [4] = test: Ratio of bifonazole to compound for Candida albicans isolated from human; format: functional
Penicillium ochrochloron [5] = test: Antifungal activity against Penicillium ochrochloron ATCC 9112 incubated for 72 hrs followed by serial sub-cultivation for 72 hrs by serial dilution technique; format: functional; conditions: ATCC 9112, 72 h; procedure, shortened: as §3
Pseudomonas aeruginosa [6] = test: Ratio of ampicillin MIC to compound MIC for Pseudomonas aeruginosa ATCC 27853; format: functional
Aspergillus ochraceus [7] = test: Antifungal activity against Aspergillus ochraceus after 72 hrs by serial dilution technique
Aspergillus flavus [8] = test: Antifungal activity against Aspergillus flavus ATCC 9643 after 72 hrs by serial dilution technique; format: functional; conditions: ATCC 9643, 72 h; procedure, shortened: as §1
Trichoderma viride [9] = test: Ratio of bifonazole to compound for Trichoderma viride IAM 5061; format: functional
Penicillium ochrochloron [10] = test: Ratio of ketoconazole to compound for Penicillium ochrochloron ATCC 9112; format: functional
Penicillium ochrochloron [11] = test: Antifungal activity against Penicillium ochrochloron ATCC 9112 after 72 hrs by serial dilution technique; format: functional; conditions: ATCC 9112, 72 h; procedure, shortened: as §1
Salmonella typhimurium [12] = test: Antibacterial activity against Salmonella Typhimurium ATCC 13311 after 24 hrs by microdilution method; format: functional, Salmonella enterica subsp. enterica serovar Typhimurium; conditions: Salmonella enterica, ATCC 13311, 24 h
Procedure, shortened: (§4)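 Broth microdilution in 96-well plates. Bacterial suspensions were adjusted in sterile saline to 1.0 × 10⁵ CFU/ml, prepared daily and kept at 4 °C. Compound was added to LB broth with 1.0 × 10⁴ CFU per well and shaken at 160 rpm for 24 h at […] (so in the source). MIC is the lowest concentration with no visible growth under a binocular microscope. OD655 was also read. Duplicate, repeated three times.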

Trichoderma viride [13] = test: Antifungal activity against Trichoderma viride IAM 5061 after 72 hrs by serial dilution technique; format: functional; conditions: IAM 5061, 72 h; procedure, shortened: as §1
Enterococcus faecalis [14] = test: Antibacterial activity against Enterococcus faecalis isolated from human after 24 hrs by microdilution method; format: functional; procedure, shortened: as §4
Aspergillus ochraceus [15] = test: Ratio of bifonazole to compound for Aspergillus ochraceus ATCC 12066; format: functional
Aspergillus niger [16] = test: Antifungal activity against Aspergillus niger ATCC 6275 after 72 hrs by serial dilution technique; format: functional; conditions: ATCC 6275, 72 h; procedure, shortened: as §1
Micrococcus flavus [17] = test: Antibacterial activity against Micrococcus flavus ATCC 10240 incubated for 24 hrs followed by serial sub-cultivation for 24 hrs by microdilution; format: functional; conditions: ATCC 10240, 24 h; procedure, shortened: as §2
Bacillus cereus [18] = test: Antibacterial activity against clinical isolate of Bacillus cereus after 24 hrs by microdilution method; format: functional; procedure, shortened: as §4
Staphylococcus aureus [19] = test: Antibacterial activity against Staphylococcus aureus ATCC 6538 after 24 hrs by microdilution method; format: functional; conditions: ATCC 6538, 24 h; procedure, shortened: as §4
Micrococcus flavus [20] = test: Antibacterial activity against Micrococcus flavus ATCC 10240 after 24 hrs by microdilution method; format: functional; conditions: ATCC 10240, 24 h; procedure, shortened: as §4
Penicillium ochrochloron [21] = test: Ratio of bifonazole to compound for Penicillium ochrochloron ATCC 9112; format: functional
Trichoderma viride [22] = test: Antifungal activity against Trichoderma viride IAM 5061 incubated for 72 hrs followed by serial sub-cultivation for 72 hrs by serial dilution technique; format: functional; conditions: IAM 5061, 72 h; procedure, shortened: as §3
Talaromyces funiculosus [23] = test: Antifungal activity against Penicillium funiculosum ATCC 36839 after 72 hrs by serial dilution technique; format: functional; conditions: ATCC 36839, 72 h; procedure, shortened: as §1
Aspergillus fumigatus [24] = test: Antifungal activity against Aspergillus fumigatus isolated from human incubated for 72 hrs followed by serial sub-cultivation for 72 hrs by serial dilution technique; format: functional; procedure, shortened: as §3
Pseudomonas aeruginosa [25] = test: Antibacterial activity against Pseudomonas aeruginosa ATCC 27853 incubated for 24 hrs followed by serial sub-cultivation for 24 hrs by microdilution; format: functional; conditions: ATCC 27853, 24 h; procedure, shortened: as §2
Aspergillus flavus [26] = test: Antifungal activity against Aspergillus flavus ATCC 9643 incubated for 72 hrs followed by serial sub-cultivation for 72 hrs by serial dilution technique; format: functional; conditions: ATCC 9643, 72 h; procedure, shortened: as §3
Pseudomonas aeruginosa [27] = test: Antibacterial activity against Pseudomonas aeruginosa ATCC 27853 after 24 hrs by microdilution method; format: functional; conditions: ATCC 27853, 24 h; procedure, shortened: as §4
Aspergillus fumigatus [28] = test: Ratio of ketoconazole to compound for Aspergillus fumigatus isolated from human; format: functional
Candida albicans [29] = test: Antifungal activity against Candida albicans isolated from human incubated for 72 hrs followed by serial sub-cultivation for 72 hrs by serial dilution technique; format: functional; procedure, shortened: as §3
Aspergillus ochraceus [30] = test: Ratio of ketoconazole to compound for Aspergillus ochraceus ATCC 12066; format: functional
Aspergillus ochraceus [31] = test: Antifungal activity against Aspergillus ochraceus ATCC 12066 incubated for 72 hrs followed by serial sub-cultivation for 72 hrs by serial dilution technique; format: functional; conditions: ATCC 12066, 72 h; procedure, shortened: as §3
Escherichia coli [32] = test: Antibacterial activity against Escherichia coli ATCC 35210 incubated for 24 hrs followed by serial sub-cultivation for 24 hrs by microdilution; format: functional; conditions: ATCC 35210, 24 h; procedure, shortened: as §2
Listeria monocytogenes [33] = test: Antibacterial activity against Listeria monocytogenes NCTC 7973 after 24 hrs by microdilution method; format: functional; conditions: NCTC 7973, 24 h; procedure, shortened: as §4
Talaromyces funiculosus [34] = test: Ratio of bifonazole to compound for Penicillium funiculosum ATCC 36839; format: functional
Listeria monocytogenes [35] = test: Antibacterial activity against Listeria monocytogenes NCTC 7973 incubated for 24 hrs followed by serial sub-cultivation for 24 hrs by microdilution; format: functional; conditions: NCTC 7973, 24 h; procedure, shortened: as §2
Bacillus cereus [36] = test: Antibacterial activity against clinical isolate of Bacillus cereus incubated for 24 hrs followed by serial sub-cultivation for 24 hrs by microdilution; format: functional; procedure, shortened: as §2
Staphylococcus aureus [37] = test: Antibacterial activity against Staphylococcus aureus ATCC 6538 incubated for 24 hrs followed by serial sub-cultivation for 24 hrs by microdilution method; format: functional; conditions: ATCC 6538, 24 h; procedure, shortened: as §2
Salmonella typhimurium [38] = test: Antibacterial activity against Salmonella Typhimurium ATCC 13311 incubated for 24 hrs followed by serial sub-cultivation for 24 hrs by microdilution; format: functional, Salmonella enterica subsp. enterica serovar Typhimurium; conditions: Salmonella enterica, ATCC 13311, 24 h; procedure, shortened: as §2
Candida albicans [39] = test: Antifungal activity against Candida albicans isolated from human after 72 hrs by serial dilution technique; format: functional; procedure, shortened: as §1
Aspergillus niger [40] = test: Ratio of bifonazole to compound for Aspergillus niger ATCC 6275; format: functional
Escherichia coli [41] = test: Antibacterial activity against Escherichia coli ATCC 35210 after 24 hrs by microdilution method; format: functional; conditions: ATCC 35210, 24 h; procedure, shortened: as §4
Aspergillus niger [42] = test: Antifungal activity against Aspergillus niger ATCC 6275 incubated for 72 hrs followed by serial sub-cultivation for 72 hrs by serial dilution technique; format: functional; conditions: ATCC 6275, 72 h; procedure, shortened: as §3
Candida albicans [43] = test: Ratio of ketoconazole to compound for Candida albicans isolated from human; format: functional

MIC (Aspergillus ochraceus [1]): 36.2 µM (≈ 10 µg/mL)
MIC (Aspergillus ochraceus [7]): 36.2 µM (≈ 10 µg/mL)
MIC (Aspergillus flavus [8]): 36.2 µM (≈ 10 µg/mL)
MIC (Penicillium ochrochloron [11]): 36.2 µM (≈ 10 µg/mL)
MIC (Salmonella typhimurium [12]): 54.3 µM (≈ 15 µg/mL)
MIC (Trichoderma viride [13]): 72.5 µM (≈ 20 µg/mL)
MIC (Enterococcus faecalis [14]): 54.3 µM (≈ 15 µg/mL)
MIC (Aspergillus niger [16]): 36.2 µM (≈ 10 µg/mL)
MIC (Bacillus cereus [18]): 36.2 µM (≈ 10 µg/mL)
MIC (Staphylococcus aureus [19]): 72.5 µM (≈ 20 µg/mL)
MIC (Micrococcus flavus [20]): 32.6 µM (≈ 9.01 µg/mL)
MIC (Talaromyces funiculosus [23]): 36.2 µM (≈ 10 µg/mL)
MIC (Pseudomonas aeruginosa [27]): 72.5 µM (≈ 20 µg/mL)
MIC (Listeria monocytogenes [33]): 90.6 µM (≈ 25 µg/mL)
MIC (Candida albicans [39]): 72.5 µM (≈ 20 µg/mL)
MIC (Escherichia coli [41]): 54.3 µM (≈ 15 µg/mL)
Compound: CNc1nc(C)c(C(=O)/C=C/c2ccc(F)cc2)s1
MBC (Enterococcus faecalis [2]): 72.5 µM (≈ 20 µg/mL)
MFC (Talaromyces funiculosus [3]): 72.5 µM (≈ 20 µg/mL)
Ratio (Candida albicans [4]): 10
MFC (Penicillium ochrochloron [5]): 72.5 µM (≈ 20 µg/mL)
Ratio (Pseudomonas aeruginosa [6]): 10
Ratio (Trichoderma viride [9]): 10
Ratio (Penicillium ochrochloron [10]): 10
Ratio (Aspergillus ochraceus [15]): 10
MBC (Micrococcus flavus [17]): 72.5 µM (≈ 20 µg/mL)
Ratio (Penicillium ochrochloron [21]): 10
MFC (Trichoderma viride [22]): 90.6 µM (≈ 25 µg/mL)
MFC (Aspergillus fumigatus [24]): 72.5 µM (≈ 20 µg/mL)
MBC (Pseudomonas aeruginosa [25]): 111 µM (≈ 30.6 µg/mL)
MFC (Aspergillus flavus [26]): 90.6 µM (≈ 25 µg/mL)
Ratio (Aspergillus fumigatus [28]): 10
MFC (Candida albicans [29]): 90.6 µM (≈ 25 µg/mL)
Ratio (Aspergillus ochraceus [30]): 10
MFC (Aspergillus ochraceus [31]): 72.5 µM (≈ 20 µg/mL)
MBC (Escherichia coli [32]): 72.5 µM (≈ 20 µg/mL)
Ratio (Talaromyces funiculosus [34]): 10
MBC (Listeria monocytogenes [35]): 90.6 µM (≈ 25 µg/mL)
MBC (Bacillus cereus [36]): 54.3 µM (≈ 15 µg/mL)
MBC (Staphylococcus aureus [37]): 72.5 µM (≈ 20 µg/mL)
MBC (Salmonella typhimurium [38]): 72.5 µM (≈ 20 µg/mL)
Ratio (Aspergillus niger [40]): 10
MFC (Aspergillus niger [42]): 72.5 µM (≈ 20 µg/mL)
Ratio (Candida albicans [43]): 10
